Measured values reported in ChEMBL document CHEMBL4373666, “Piperidine carbamate peptidomimetic inhibitors of the serine proteases HGFA, matriptase and hepsin” (Medchemcomm, 2019).
pIC50: −log10 of the molar value.

Legend:
[1] = target: T1, Hepatocyte growth factor activator serine protease (Homo sapiens, UniProt Q04756); assay: Inhibition of recombinant HGFA serine protease domain (unknown origin) using Boc-QLR-AMC as substrate preincubated for 30 mins followed by substrate addition by fluorescence based assay
T1 sequence (Q04756 whole entry): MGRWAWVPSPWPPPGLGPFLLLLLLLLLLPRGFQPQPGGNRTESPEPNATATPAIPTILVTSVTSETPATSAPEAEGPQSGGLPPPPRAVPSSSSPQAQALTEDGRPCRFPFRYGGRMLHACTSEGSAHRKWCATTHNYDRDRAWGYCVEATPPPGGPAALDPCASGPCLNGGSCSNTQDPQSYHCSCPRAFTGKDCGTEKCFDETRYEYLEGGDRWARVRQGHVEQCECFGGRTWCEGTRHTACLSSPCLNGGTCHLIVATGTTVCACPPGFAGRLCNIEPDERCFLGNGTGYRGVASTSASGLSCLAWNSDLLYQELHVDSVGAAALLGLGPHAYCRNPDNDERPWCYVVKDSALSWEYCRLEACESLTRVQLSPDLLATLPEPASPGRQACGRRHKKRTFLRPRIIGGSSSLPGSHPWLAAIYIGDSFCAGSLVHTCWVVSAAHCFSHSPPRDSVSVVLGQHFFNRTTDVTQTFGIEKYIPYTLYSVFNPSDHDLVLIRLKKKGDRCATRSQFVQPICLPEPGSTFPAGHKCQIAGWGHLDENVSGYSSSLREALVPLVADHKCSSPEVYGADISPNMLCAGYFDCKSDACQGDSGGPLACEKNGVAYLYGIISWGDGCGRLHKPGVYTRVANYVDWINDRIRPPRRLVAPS
Method in brief: (§1)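 Fluorogenic kinetic protease assay: Boc-QLR-AMC substrate for HGFA, Boc-QAR-AMC for hepsin. Each inhibitor was tested at eleven concentrations, pre-incubated with the protease, and then substrate was added. Release of fluorescent product was followed kinetically over one hour, and IC50 was taken from the concentration-dependent inhibition of proteolysis.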

Coagulation factor X = Coagulation factor X (Homo sapiens, UniProt P00742); assay: Inhibition of recombinant factor Xa (unknown origin) using Bz-Ile-Glu-Gly-Arg-pNA as substrate preincubated for 30 mins followed by substrate addition by chromogenic assay
Coagulation factor X, sequence (P00742 41-179 limits assumed): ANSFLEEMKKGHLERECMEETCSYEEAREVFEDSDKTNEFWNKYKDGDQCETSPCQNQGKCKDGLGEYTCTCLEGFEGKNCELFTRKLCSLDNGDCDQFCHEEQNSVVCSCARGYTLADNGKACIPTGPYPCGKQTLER
Coagulation factor X, sequence (P00742 235-488 limits assumed): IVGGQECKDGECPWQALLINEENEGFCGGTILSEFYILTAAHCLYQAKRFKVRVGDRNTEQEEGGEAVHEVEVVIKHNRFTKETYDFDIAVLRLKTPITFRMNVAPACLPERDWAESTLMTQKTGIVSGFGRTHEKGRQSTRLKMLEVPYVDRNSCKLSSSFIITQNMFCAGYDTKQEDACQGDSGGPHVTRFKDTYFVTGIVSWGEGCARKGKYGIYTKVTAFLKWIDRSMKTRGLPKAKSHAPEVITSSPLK

Prothrombin = Prothrombin (Homo sapiens, UniProt P00734); assay: Inhibition of recombinant thrombin (unknown origin) using D-Phe-Pip-Arg-pNA as substrate preincubated for 30 mins followed by substrate addition by chromogenic assay
[2] = target: T2, Suppressor of tumorigenicity 14 protein (Homo sapiens, UniProt Q9Y5Y6); assay: Inhibition of recombinant human N-terminal met-His6-tagged matriptase catalytic domain (Gly596 to Val855 residues) expressed in Escherichia coli using Boc-QAR-AMC as substrate preincubated for 30 mins followed by substrate addition by fluorescence based assay
T2 sequence (Q9Y5Y6 whole entry): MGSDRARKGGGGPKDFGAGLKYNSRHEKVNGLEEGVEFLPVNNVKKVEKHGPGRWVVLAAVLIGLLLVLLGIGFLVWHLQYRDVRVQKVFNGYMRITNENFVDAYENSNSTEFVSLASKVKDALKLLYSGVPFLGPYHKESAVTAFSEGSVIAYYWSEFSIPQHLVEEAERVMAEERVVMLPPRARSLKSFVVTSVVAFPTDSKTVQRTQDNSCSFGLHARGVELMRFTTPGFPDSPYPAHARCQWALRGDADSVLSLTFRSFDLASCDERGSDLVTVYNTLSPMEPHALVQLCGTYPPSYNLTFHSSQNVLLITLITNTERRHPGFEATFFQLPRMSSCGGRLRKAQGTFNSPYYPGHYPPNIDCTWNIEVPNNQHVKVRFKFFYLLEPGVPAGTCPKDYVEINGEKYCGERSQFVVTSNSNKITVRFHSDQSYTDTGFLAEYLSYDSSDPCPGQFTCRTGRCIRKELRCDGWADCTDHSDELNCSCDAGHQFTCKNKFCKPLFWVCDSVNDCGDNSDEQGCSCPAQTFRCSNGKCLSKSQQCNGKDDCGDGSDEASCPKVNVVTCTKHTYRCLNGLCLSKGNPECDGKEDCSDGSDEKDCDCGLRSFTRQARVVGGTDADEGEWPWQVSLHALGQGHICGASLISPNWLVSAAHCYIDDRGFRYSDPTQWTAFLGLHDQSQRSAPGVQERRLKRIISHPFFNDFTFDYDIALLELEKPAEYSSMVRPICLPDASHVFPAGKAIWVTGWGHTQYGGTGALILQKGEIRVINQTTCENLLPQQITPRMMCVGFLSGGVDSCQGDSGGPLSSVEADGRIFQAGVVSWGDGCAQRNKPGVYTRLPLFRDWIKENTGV

Serine protease hepsin = Serine protease hepsin (Homo sapiens, UniProt P05981); assay: Inhibition of recombinant human C-terminal 10-His tagged hepsin (Arg45 to Leu417) expressed in mouse myeloma cells using Boc-QAR-AMC as substrate preincubated for 30 mins followed by substrate addition by fluorescence based assay; method in brief: as §1
Serine protease hepsin, sequence (P05981 1-162 limits assumed): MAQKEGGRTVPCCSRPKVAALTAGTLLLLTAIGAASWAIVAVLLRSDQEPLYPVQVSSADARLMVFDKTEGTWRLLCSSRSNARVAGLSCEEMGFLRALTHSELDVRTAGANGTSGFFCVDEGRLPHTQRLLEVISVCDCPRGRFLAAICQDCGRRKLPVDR
Serine protease hepsin, sequence (P05981 163-417 limits assumed): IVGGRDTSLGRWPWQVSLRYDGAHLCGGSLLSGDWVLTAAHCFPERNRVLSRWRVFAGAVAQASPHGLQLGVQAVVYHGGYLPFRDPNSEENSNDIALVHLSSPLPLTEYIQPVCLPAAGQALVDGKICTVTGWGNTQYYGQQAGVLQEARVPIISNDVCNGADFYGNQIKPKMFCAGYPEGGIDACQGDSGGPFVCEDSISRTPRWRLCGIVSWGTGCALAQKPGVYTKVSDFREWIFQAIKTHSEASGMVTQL

| Compound | pIC50 [1] | pIC50 (Coagulation factor X) | pIC50 (Prothrombin) | pIC50 [2] | pIC50 (Serine protease hepsin) |
| --- | --- | --- | --- | --- | --- |
| CC(=O)N1CCC(CCc2ccccc2)(OC(=O)N[C@@H](CC(C)C)C(=O)N[C@@H](CCCNC(=N)N)C(=O)c2nc3ccccc3s2)CC1 | < 4.70 | – | – | – | – |
| CC1CN(CC2CCN(Cc3ccccc3)CC2)C(=O)N(c2cccc(C(=N)N)c2)C1 (configuration not stated) | 4.70 | 6.42 | 4.94 | 5.49 | 5.72 |
| N=C(N)NCCC[C@H](NC(=O)[C@H](CC1CCCCC1)NC(=O)OC1(c2ccccc2)CCNCC1)C(=O)c1nc2ccccc2s1 | < 4.70 | – | < 4.70 | – | – |
| CC(=O)N[C@@H](CO)C(=O)N[C@@H](CCCCN)C(=O)N[C@@H](CC(C)C)C(=O)N[C@@H](CCCNC(=N)N)C(=O)c1nc2ccccc2s1 | – | – | < 4.70 | – | – |
| CC(=O)N[C@@H](CCCCN)C(=O)N[C@@H](CCC(N)=O)C(=O)N[C@@H](CC(C)C)C(=O)N[C@@H](CCCNC(=N)N)C(=O)c1nc2ccccc2s1 | – | – | < 4.70 | – | – |
| CCS(=O)(=O)N1CCC(OC(=O)N[C@@H](CC(C)C)C(=O)N[C@@H](CCCNC(=N)N)C(=O)c2nc3ccccc3s2)CC1 | < 4.70 | < 4.70 | < 4.70 | – | – |
| CC(C)C[C@H](NC(=O)OC1CCN(S(=O)(=O)c2cccc(F)c2)CC1)C(=O)N[C@@H](CCCNC(=N)N)C(=O)c1nc2ccccc2s1 | < 4.70 | – | – | – | – |
| CC(C)C[C@H](NC(=O)OC1CCN(S(=O)(=O)c2ccc([N+](=O)[O-])cc2[N+](=O)[O-])CC1)C(=O)N[C@@H](CCCNC(=N)N)C(=O)c1nc2ccccc2s1 | < 4.70 | – | – | – | – |
| CC(=O)N1CCC(OC(=O)N[C@@H](CC(C)C)C(=O)N[C@@H](CCCNC(=N)N)C(=O)c2nc3ccccc3s2)CC1 | < 4.70 | – | – | – | – |
| N=C(N)c1cccc(C[C@H](NS(=O)(=O)c2ccc3ccccc3c2)C(=O)N2CCN(C(=O)NCc3ccc(Br)cc3)CC2)c1 | 4.52 | – | – | 5.08 | 7.05 |
| CC(C)C[C@H](NC(=O)OC1CCN(S(=O)(=O)c2ccccc2)CC1)C(=O)N[C@@H](CCCNC(=N)N)C(=O)c1nc2ccccc2s1 | – | < 4.70 | < 4.70 | – | – |
| CC(C)C[C@H](NC(=O)OC1(Cc2ccccc2)CCNCC1)C(=O)N[C@@H](CCCNC(=N)N)C(=O)c1nc2ccccc2s1 | 5.92 | 5.19 | < 4.70 | 7.52 | 9.22 |
| Cc1cc(C)c(S(=O)(=O)N2CCC(OC(=O)N[C@@H](CC(C)C)C(=O)N[C@@H](CCCNC(=N)N)C(=O)c3nc4ccccc4s3)CC2)c(C)c1 | – | – | – | < 4.70 | – |
| CC(C)C[C@H](NC(=O)OC(c1ccccc1)C1CCNCC1)C(=O)N[C@@H](CCCNC(=N)N)C(=O)c1nc2ccccc2s1 (some centres not stated) | – | < 4.70 | < 4.70 | – | – |
| CC(C)C[C@H](NC(=O)OC1(c2ccccc2)CCNCC1)C(=O)N[C@@H](CCCNC(=N)N)C(=O)c1nc2ccccc2s1 | – | – | < 4.70 | – | – |
| CC(C)c1cc(C(C)C)c(S(=O)(=O)N[C@@H](Cc2cccc(C(=N)N)c2)C(=O)N2CCN(C(=O)C3CCNCC3)CC2)c(C(C)C)c1 | 4.96 | – | – | – | 4.85 |
